Results from ChEMBL document CHEMBL1129373, “Synthesis and evaluation of pregnane derivatives as inhibitors of human testicular 17 alpha-hydroxylase/C17,20-lyase” (J Med Chem, 1996).

Target: T1, Steroid 17-alpha-hydroxylase/17,20 lyase (Homo sapiens, UniProt P05093)
T1 sequence (P05093 whole entry): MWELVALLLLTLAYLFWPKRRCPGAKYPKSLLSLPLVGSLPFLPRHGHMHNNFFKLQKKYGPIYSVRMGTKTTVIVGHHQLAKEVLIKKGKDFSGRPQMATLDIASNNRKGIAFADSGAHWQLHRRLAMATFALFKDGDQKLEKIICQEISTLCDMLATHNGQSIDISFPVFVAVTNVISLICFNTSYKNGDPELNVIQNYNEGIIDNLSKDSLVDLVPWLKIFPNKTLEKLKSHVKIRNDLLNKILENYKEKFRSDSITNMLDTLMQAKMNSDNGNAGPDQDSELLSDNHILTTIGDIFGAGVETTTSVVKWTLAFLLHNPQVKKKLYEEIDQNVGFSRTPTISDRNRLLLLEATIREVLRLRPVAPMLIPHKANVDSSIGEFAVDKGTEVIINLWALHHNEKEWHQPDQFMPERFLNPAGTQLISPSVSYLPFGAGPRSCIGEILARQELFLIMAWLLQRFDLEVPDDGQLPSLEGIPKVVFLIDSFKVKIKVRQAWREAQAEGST
Experiment: Inhibition of human testicular C17,20-lyase, cytochrome P450 17A1; No inhibition
Settings: not given; call rule not given here

Row | SMILES | IC50
1 | C/C(=N\N(C)C)C1CCC2C3CC=C4C[C@@H](O)CC[C@]4(C)C3CC[C@]12C (stereo partly specified) | Not Active
2 | C#C[C@]1(O)CCC2C3CCC4=CC(=O)CC[C@]4(C)C3CC[C@@]21C (stereo partly specified) | Not Active

Target: T1, Steroid 17-alpha-hydroxylase/17,20 lyase
Experiment: Inhibition of human testicular steroid 17-alpha-hydroxylase
Settings: not given
Method in brief: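 Human testicular microsomes (from orchidectomy testes, stored −70 °C, diluted in 0.1 M phosphate buffer; ca. 90 μg protein) incubated with [7-³H]pregnenolone (400 nM), NADPH-generating system and four to five inhibitor concentrations, pH 7.4, under oxygen, 5 min, 34 °C. Reverse-phase HPLC with radioactivity counting; hydroxylase activity from conversion to 17α-hydroxypregnenolone plus DHEA. IC50 by nonlinear regression; duplicates, repeated at least once.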

Row | SMILES | IC50
3 | C/C(=N\N(C)C)C1CCC2C3CC=C4C[C@@H](O)CC[C@]4(C)C3CC[C@]12C (stereo partly specified) | No inhibition
4 | C#C[C@]1(O)CCC2C3CCC4=CC(=O)CC[C@]4(C)C3CC[C@@]21C (stereo partly specified) | No inhibition

Same assay, conditions: read-out: IC50

Row | SMILES | IC50
5 | C[C@]12CCC3C(CC=C4C[C@@H](O)CC[C@@]43C)C1CCC2[C@]1(C)CO1 (stereo partly specified) | 730 nM
6 | C[C@H](N)[C@H]1CC[C@H]2[C@@H]3CC=C4C[C@@H](O)CC[C@]4(C)[C@H]3CC[C@]12C | 89800 nM
7 | C[C@]12CC[C@H](O)CC1=CCC1C2CC[C@]2(C)/C(=N/N)CCC12 (stereo partly specified) | 6480 nM
8 | CC(=O)C1=CCC2C3CCC4=CC(=O)CC[C@]4(C)C3CC[C@]12C (stereo partly specified) | 1770 nM
9 | C/C(=N\N)[C@H]1CC[C@H]2[C@@H]3CC=C4C[C@@H](O)CC[C@]4(C)[C@H]3CC[C@]12C | 9980 nM
10 | C#CC1CCC2C3CC=C4C[C@@H](O)CC[C@]4(C)C3CC[C@]12C (stereo partly specified) | 3560 nM
11 | C/C(=N/O)C1CCC2C3CC=C4C[C@@H](O)CC[C@]4(C)C3CC[C@]12C (stereo partly specified) | 530 nM
12 | C[C@@H](C#N)C1CCC2C3CCC4=CC(=O)CC[C@]4(C)C3CC[C@@]21C (stereo partly specified) | 1100 nM
13 | CN(C=O)C1CCC2C3CCC4=CC(=O)CC[C@]4(C)C3CC[C@@]21C (stereo partly specified) | 800 nM
14 | C/C(C#N)=C1/CCC2C3CCC4=CC(=O)CC[C@]4(C)C3CC[C@]12C (stereo partly specified) | 1220 nM
15 | C/C(=N/O)C1=CCC2C3CC=C4C[C@@H](O)CC[C@]4(C)C3CC[C@]12C (stereo partly specified) | 16 nM
16 | C=CC1CCC2C3CC=C4C[C@@H](O)CC[C@]4(C)C3CC[C@]12C (stereo partly specified) | 2880 nM
17 | C/C(=N\N(C)C)C1=CCC2C3CC=C4C[C@@H](O)CC[C@]4(C)C3CC[C@]12C (stereo partly specified) | 43700 nM
18 | CC(=O)C1=CCC2C3CC=C4C[C@@H](O)CC[C@]4(C)C3CC[C@]12C (stereo partly specified) | 510 nM
19 | C[C@@H](O)C1CCC2C3CC=C4C[C@@H](O)CC[C@]4(C)C3CC[C@@]21C (stereo partly specified) | 180 nM
20 | C[C@@H](C=O)C1CCC2C3CCC4=CC(=O)CC[C@]4(C)C3CC[C@@]21C (stereo partly specified) | 230 nM
21 | C[C@]12CC[C@H](O)CC1=CCC1C2CC[C@]2(C)/C(=N/O)CCC12 (stereo partly specified) | 13500 nM
22 | C[C@@H](/C=N/O)[C@H]1CC[C@H]2[C@@H]3CCC4=CC(=O)CC[C@]4(C)[C@H]3CC[C@]12C | 5980 nM
23 | C[C@@H](O)C1CCC2C3CCC4=CC(=O)CC[C@]4(C)C3CC[C@@]21C (stereo partly specified) | 490 nM
24 | C[C@@H](N)[C@H]1CC[C@H]2[C@@H]3CC=C4C[C@@H](O)CC[C@]4(C)[C@H]3CC[C@]12C | 9800 nM
25 | CC(O)C1CCC2C3CC=C4C[C@@H](O)CC[C@]4(C)C3CC[C@]12C (stereo partly specified) | 720 nM
26 | C[C@@H](O)[C@H]1CC[C@H]2[C@@H]3CCC4=CC(=O)CC[C@]4(C)[C@H]3CC[C@]12C | 2840 nM
